Source: publication PMC7540589 (Chemmedchem, 2020)

Assay: Thermal and radiochemical stability during 68Ga-radiolabeling
Format: physicochemical
Details: elevated temperature of 99 °C
Procedure, shortened: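 Precursor (20 nmol in water) was added to 376.6–461.0 MBq ⁶⁸Ga³⁺ from ⁶⁸Ge/⁶⁸Ga generator fractioned elution with 0.1 M HCl. The mixture was titrated to pH 3.5–4.0 with 1.25 M sodium acetate and heated at 99 °C for 10 min. Reaction mixtures were analysed by analytical radio-HPLC.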

With “Ac[D‐Cys^29,Lys(DOTA)^31,Cys^34]NPY29‐36 [Compound 4]” the “thermal stability of precursor” value was “stable”.
